# Reference: ChEMBL document CHEMBL1140884, “Oligodeoxyribonucleotide-based antagonists for Toll-like receptors 7 and 9” (2009)
# Activity calls are given as the source filed them. The calls are words filed in the database; no cut-off is given here.
# What was measured:
# Mus musculus = test: Inhibition of 5'-TCTGACRTTCT-X-TCTTRCAGTCT-3'-induced KC production in C57BL/6 mouse treated 72 hrs before induction at 10 mg/kg, sc; assay type: functional; details: C57BL/6, sc, route subcutaneous
# In short: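 Female C57BL/6 mice (n=3) received antagonist 10 mg/kg sc in the right flank. After 72 h, TLR9 agonist 0.25 mg/kg sc was given in the left flank. Serum was taken 2 h after agonist and cytokines/chemokines were measured by Luminex multiplex assay. Representative of at least three experiments.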
# [1] = target: T1, Toll-like receptor 9 (Mus musculus) (UniProt Q9EQU3); test: Antagonist activity at mouse TLR9 expressed in HEK293 cells assessed as inhibition of 5'-TCTGACRTTCT-X-TCTTRCAGTCT-3'-induced NF-kappaB activation pretreated for 1 hr in presence of increasing levels of 5'-TCTGACRTTCT-X-TCTTRCAGTCT-3'; assay type: functional, cell-based
# T1 sequence (whole entry): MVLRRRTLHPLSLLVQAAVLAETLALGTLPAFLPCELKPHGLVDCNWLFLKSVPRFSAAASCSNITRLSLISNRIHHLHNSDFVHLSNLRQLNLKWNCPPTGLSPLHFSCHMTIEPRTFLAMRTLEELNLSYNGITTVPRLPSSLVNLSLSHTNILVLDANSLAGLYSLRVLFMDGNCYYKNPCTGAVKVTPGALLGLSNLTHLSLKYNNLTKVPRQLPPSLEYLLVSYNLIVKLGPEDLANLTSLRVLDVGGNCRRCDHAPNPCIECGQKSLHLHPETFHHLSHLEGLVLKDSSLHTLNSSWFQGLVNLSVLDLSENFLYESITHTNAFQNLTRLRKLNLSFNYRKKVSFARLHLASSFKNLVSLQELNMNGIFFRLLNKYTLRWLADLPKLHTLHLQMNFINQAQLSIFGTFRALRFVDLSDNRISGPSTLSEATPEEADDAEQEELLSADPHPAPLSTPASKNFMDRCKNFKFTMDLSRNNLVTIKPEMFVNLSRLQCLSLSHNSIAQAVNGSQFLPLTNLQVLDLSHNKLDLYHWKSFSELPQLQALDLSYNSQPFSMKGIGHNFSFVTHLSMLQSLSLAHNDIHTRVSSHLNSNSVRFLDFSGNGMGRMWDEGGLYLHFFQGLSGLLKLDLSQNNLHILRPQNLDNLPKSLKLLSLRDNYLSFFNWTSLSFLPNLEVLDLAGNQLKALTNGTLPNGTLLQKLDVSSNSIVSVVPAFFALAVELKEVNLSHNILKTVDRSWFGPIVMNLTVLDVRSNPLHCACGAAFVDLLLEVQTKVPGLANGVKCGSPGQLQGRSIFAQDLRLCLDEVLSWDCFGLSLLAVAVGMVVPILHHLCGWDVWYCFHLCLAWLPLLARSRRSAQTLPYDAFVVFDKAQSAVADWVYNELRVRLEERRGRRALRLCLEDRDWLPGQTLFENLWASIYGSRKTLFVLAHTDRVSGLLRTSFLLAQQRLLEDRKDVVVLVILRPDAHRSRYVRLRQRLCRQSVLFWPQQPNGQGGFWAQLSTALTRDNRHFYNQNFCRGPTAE
# In short: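 In mouse TLR9-HEK293 cells with SEAP reporter, a fixed 10 µg/mL antagonist was combined with increasing TLR9 agonist concentrations for 18 h. Quanti-Blue SEAP read-out of NF-κB activity.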
compound,measurement,setting,value
CO[C@@H]1[C@H](OP(=O)(S)OC[C@H]2O[C@@H](n3ccc(N)nc3=O)C[C@@H]2OP(=O)(S)OC[C@H]2O[C@@H](n3ccc4c(=O)[nH]c(N)nc43)C[C@@H]2OP(=O)(S)OC[C@H]2O[C@@H](n3cc(C)c(=O)[nH]c3=O)C[C@@H]2OP(=O)(S)OC[C@H]2O[C@@H](n3cc(C)c(=O)[nH]c3=O)C[C@@H]2OP(=O)(S)OC[C@H]2O[C@@H](n3ccc(N)nc3=O)C[C@@H]2OP(=O)(S)OC[C@H]2O[C@@H](n3cc(C)c(=O)[nH]c3=O)C[C@@H]2OP(=O)(S)OC[C@H]2O[C@@H](n3ccc(N)nc3=O)C[C@@H]2OP(=O)(S)OC[C@H]2O[C@@H](n3cc(C)c(=O)[nH]c3=O)C[C@@H]2OP(=O)(S)OC[C@H]2O[C@@H](n3cnc4c(=O)[nH]c(N)nc43)C[C@@H]2OP(=O)(S)OC[C@H]2O[C@@H](n3cc(C)c(=O)[nH]c3=O)C[C@@H]2O)[C@@H](COP(=O)(S)O[C@H]2[C@@H](OC)[C@H](n3cnc4c(=O)[nH]c(N)nc43)O[C@@H]2COP(=O)(S)O[C@H]2C[C@H](n3cc(C)c(=O)[nH]c3=O)O[C@@H]2COP(=O)(S)O[C@H]2C[C@H](n3ccc(N)nc3=O)O[C@@H]2COP(=O)(S)O[C@H]2C[C@H](n3cc(C)c(=O)[nH]c3=O)O[C@@H]2COP(=O)(S)O[C@H]2C[C@H](n3cnc4c(N)ncnc43)O[C@@H]2COP(=O)(S)O[C@H]2C[C@H](n3cc(C)c(=O)[nH]c3=O)O[C@@H]2COP(=O)(S)O[C@@H]2C[C@@H](n3ccc(N)nc3=O)O[C@H]2CO)O[C@H]1n1cnc2c(N)ncnc21 (some centres not stated),inhibition in vivo at 10 mg/kg,Mus musculus,≥ 50%
same,Activity,[1],inactive
